The nature of data set [1]: Antiproliferative activity against human CAR cells after 72 hrs by MTT assay. It is filed as functional, cell-based. In outline:
(§1)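 CAR cells (CAL27 made cisplatin-resistant by 10 cycles of 10–80 μM cisplatin) kept in DMEM/10% FBS with 80 μM cisplatin. Seeded 2×10^4 cells/well and exposed to 0, 25, 50, 75 and 100 μM for 48 or 72 h, with 0.5% DMSO as vehicle. MTT (500 μg/ml) added for 4 h at 37 °C, formazan dissolved in DMSO, A570 read as % of control, IC50 derived.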

Data set [2] is described as follows: Antiproliferative activity against human CAR cells after 48 hrs by MTT assay. It is filed as functional, cell-based. In outline:
as §1

Data set [3] in a line: Antitumor activity against human CAR cells xenografted in BALB/c nude mouse assessed as tumor weight at 25 mg/kg, po qd administered for 30 days measured on day 31 relative to control. Type of data set: functional. In outline:
(§2)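 Male BALB/c nude mice, four weeks old, implanted subcutaneously in the flank with CAR cells (cisplatin-resistant CAL27 kept in 80 μM cisplatin), 1×10^7 cells/mouse in 0.2 mL medium:Matrigel 1:1. Dosing began at ~50 mm3 tumors (day 22), eight mice/group, oral once daily for 30 days; vehicle 1,2-propanediol. Sacrificed day 31; excised tumors weighed, compared to vehicle controls.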
For orientation: In xenograft studies the graft and the host belong to different species.

A short description of data set [4]: Antitumor activity against human CAR cells xenografted in BALB/c nude mouse assessed as inhibition of tumor weight at 50 mg/kg, po qd administered for 30 days measured on day 31 relative to control. Type of data set: functional. Details: scale not given: the % may be the effect or the level left. In outline: as §2
A short description of data set [5]: Antitumor activity against human CAR cells xenografted in BALB/c nude mouse assessed as inhibition of tumor weight at 100 mg/kg, po qd administered for 30 days measured on day 31 relative to control. Type of data set: functional. On the set-up: scale not given: the % may be the effect or the level left. The method, boiled down:
as §2

Data set [6] concerns Mus musculus. Nature of the data set: Toxicity in BALB/c nude mouse xenografted with human CAR cells assessed as change in body weight at 25 to 100 mg/kg, po qd administered for 30 days measured during compound dosing. It is filed as organism-based. The conditions noted are these: in vivo, 720 h. The method, boiled down:
(§3)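 During the 30-day once-daily oral dosing (25–100 mg/kg) of CAR-xenografted nude mice, body weight, food intake and behaviour were tracked and compared with vehicle-treated controls.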

Data set [7] has as its system Mus musculus. Nature of the data set: Toxicity in BALB/c nude mouse xenografted with human CAR cells assessed as change in food consumption at 25 to 100 mg/kg, po qd administered for 30 days measured during compound dosing. It is filed as organism-based. The conditions noted are these: in vivo, 720 h. In outline: as §3
Data set [8] deals with Mus musculus. Nature of the data set: Toxicity in BALB/c nude mouse xenografted with human CAR cells assessed as change in behavior at 25 to 100 mg/kg, po qd administered for 30 days measured during compound dosing. It is filed as organism-based. The settings on record: in vivo, 720 h. The method, boiled down: as §3
For data set [9], the system named is Mus musculus. Briefly: Toxicity in BALB/c nude mouse xenografted with human CAR cells assessed as total protein levels in blood at 25 mg/kg, po qd administered for 30 days measured on day 31 (reference value: 5.6 +/- 0.283 g/dL). Type of data set: organism-based. The settings on record: in vivo, 720 h.
For data set [10], the system named is Mus musculus. Briefly: Toxicity in BALB/c nude mouse xenografted with human CAR cells assessed as total protein levels in blood at 50 mg/kg, po qd administered for 30 days measured on day 31 (reference value: 5.6 +/- 0.283 g/dL). Type of data set: organism-based. The conditions noted are these: in vivo, 720 h.
Data set [11] deals with Mus musculus. Nature of the data set: Toxicity in BALB/c nude mouse xenografted with human CAR cells assessed as total protein levels in blood at 100 mg/kg, po qd administered for 30 days measured on day 31 (reference value: 5.6 +/- 0.283 g/dL). Type of data set: organism-based. The settings on record: in vivo, 720 h.
For data set [12], the system named is Mus musculus. Briefly: Toxicity in BALB/c nude mouse xenografted with human CAR cells assessed as albumin levels in blood at 25 mg/kg, po qd administered for 30 days measured on day 31 (reference value: 3.45 +/- 0.138 g/dL). Type of data set: organism-based. The conditions noted are these: in vivo, 720 h.
Data set [13] deals with Mus musculus. Briefly: Toxicity in BALB/c nude mouse xenografted with human CAR cells assessed as albumin levels in blood at 50 mg/kg, po qd administered for 30 days measured on day 31 (reference value: 3.45 +/- 0.138 g/dL). It is filed as organism-based. The settings on record: in vivo, 720 h.
Data set [14] deals with Mus musculus. Briefly: Toxicity in BALB/c nude mouse xenografted with human CAR cells assessed as albumin levels in blood at 100 mg/kg, po qd administered for 30 days measured on day 31 (reference value: 3.45 +/- 0.138 g/dL). The conditions noted are these: in vivo, 720 h. It is filed as organism-based.
Data set [15] relates to Mus musculus. Nature of the data set: Toxicity in BALB/c nude mouse xenografted with human CAR cells assessed as blood urea nitrogen levels in blood at 25 mg/kg, po qd administered for 30 days measured on day 31 (reference value: 27.7 +/- 4.116 mg/dL). The settings on record: in vivo, 720 h. Type of data set: organism-based.
Data set [16] concerns Mus musculus. Nature of the data set: Toxicity in BALB/c nude mouse xenografted with human CAR cells assessed as blood urea nitrogen levels in blood at 50 mg/kg, po qd administered for 30 days measured on day 31 (reference value: 27.7 +/- 4.116 mg/dL). The settings on record: in vivo, 720 h. It is filed as organism-based.
The test system of data set [17] is Mus musculus. Briefly: Toxicity in BALB/c nude mouse xenografted with human CAR cells assessed as blood urea nitrogen levels in blood at 100 mg/kg, po qd administered for 30 days measured on day 31 (reference value: 27.7 +/- 4.116 mg/dL). It is filed as organism-based. The conditions noted are these: in vivo, 720 h.
Data set [18] concerns Mus musculus. Briefly: Toxicity in BALB/c nude mouse xenografted with human CAR cells assessed as creatinine levels in blood at 25 mg/kg, po qd administered for 30 days measured on day 31 (reference value: 1 +/- 0.18 mg/dL). It is filed as organism-based. The settings on record: in vivo, 720 h.
Data set [19] deals with Mus musculus. Briefly: Toxicity in BALB/c nude mouse xenografted with human CAR cells assessed as creatinine levels in blood at 50 mg/kg, po qd administered for 30 days measured on day 31 (reference value: 1 +/- 0.18 mg/dL). The settings on record: in vivo, 720 h. Type of data set: organism-based.
In data set [20] the test system is Mus musculus. Nature of the data set: Toxicity in BALB/c nude mouse xenografted with human CAR cells assessed as creatinine levels in blood at 100 mg/kg, po qd administered for 30 days measured on day 31 (reference value: 1 +/- 0.18 mg/dL). It is filed as organism-based. The settings on record: in vivo, 720 h.
In data set [21] the test system is Mus musculus. Nature of the data set: Toxicity in BALB/c nude mouse xenografted with human CAR cells assessed as uric acid levels in blood at 25 mg/kg, po qd administered for 30 days measured on day 31 (reference value: 4.65 +/- 0.864 mg/dL). It is filed as organism-based. The conditions noted are these: in vivo, 720 h.
Data set [22] relates to Mus musculus. Nature of the data set: Toxicity in BALB/c nude mouse xenografted with human CAR cells assessed as uric acid levels in blood at 50 mg/kg, po qd administered for 30 days measured on day 31 (reference value: 4.65 +/- 0.864 mg/dL). It is filed as organism-based. The settings on record: in vivo, 720 h.
In data set [23] the test system is Mus musculus. Nature of the data set: Toxicity in BALB/c nude mouse xenografted with human CAR cells assessed as uric acid levels in blood at 100 mg/kg, po qd administered for 30 days measured on day 31 (reference value: 4.65 +/- 0.864 mg/dL). Type of data set: organism-based. The conditions noted are these: in vivo, 720 h.
The test system of data set [24] is Mus musculus. Nature of the data set: Toxicity in BALB/c nude mouse xenografted with human CAR cells assessed as glucose levels in blood at 25 mg/kg, po qd administered for 30 days measured on day 31 (reference value: 180 +/- 10.392 mg/dL). It is filed as organism-based. The conditions noted are these: in vivo, 720 h.
Data set [25] deals with Mus musculus. Nature of the data set: Toxicity in BALB/c nude mouse xenografted with human CAR cells assessed as glucose levels in blood at 50 mg/kg, po qd administered for 30 days measured on day 31 (reference value: 180 +/- 10.392 mg/dL). It is filed as organism-based. The conditions noted are these: in vivo, 720 h.
Data set [26] relates to Mus musculus. Nature of the data set: Toxicity in BALB/c nude mouse xenografted with human CAR cells assessed as glucose levels in blood at 100 mg/kg, po qd administered for 30 days measured on day 31 (reference value: 180 +/- 10.392 mg/dL). The conditions noted are these: in vivo, 720 h. Type of data set: organism-based.
Data set [27] can be described thus: Prodrug conversion in Sprague-Dawley rat whole blood assessed as formation of pterostilbene-4'-O-sulfate by measuring Tmax of metabolite at 100 mg/kg, po using HPbetaCD, PEG300, H2O formulation at 20:10:70 by LC-MS method. The conditions noted are these: in vivo. Type of data set: ADME, organism-based. The method, boiled down:
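Male Sprague-Dawley rats (200–220 g), n = 3, given a single oral 100 mg/kg dose in HPβCD:PEG300:H2O 20:10:70 (10 mg/mL). Tail-vein blood collected into heparin at 0.5–24 h (0.5, 1, 1.5, 2, 3, 4, 5, 6, 8, 24 h).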

Take `CC(CO)(CO)C(=O)Oc1ccc(/C=C/c2cc(OC(=O)C(C)(CO)CO)cc(OC(=O)C(C)(CO)CO)c2)cc1`: in [1], the half-maximal inhibitory concentration (IC50) (commonly the concentration needed to halve the response being measured) stood at 124 µM.
Take `COc1cc(/C=C/c2ccc(OC(=O)C(C)(CO)CO)cc2)cc(OC(=O)C(C)(CO)CO)c1`: the IC50 in data set [2] is 56.5 µM; in data set [1], 59.8 µM.
On to `COc1cc(O)cc(/C=C/c2ccc(OC(=O)C(C)(CO)CO)cc2)c1`, for which, in data set [1], the half-maximal inhibitory concentration (IC50) was 64 µM.
With `COc1ccc(/C=C/c2cc(O)cc(OC)c2)cc1`, the results for the IC50 in data set [2] and in [1] were 100 µM and 98.3 µM, respectively.
On the same counts, the results for `CC(=O)Oc1cc(/C=C/c2ccc(OC(=O)C(C)(CO)CO)cc2)cc(OC(C)=O)c1` are 103 µM and 116 µM.
Consider `COc1cc(/C=C/c2ccc(OC(=O)C(C)(CO)CO)cc2)cc(OC(C)=O)c1`, for which the IC50 turned out to be 52 µM in data set [2] and 50.3 µM in data set [1].
For `Oc1ccc(/C=C/c2cc(O)cc(O)c2)cc1` [RESVERATROL], the half-inhibitory concentration (IC50) in [1] came to 88.3 µM.
Regarding `COc1cc(/C=C/c2ccc(OC(=O)C(C)(CO)CO)cc2)cc(OC)c1`, the IC50 was 73.2 µM in data set [2] and 32.6 µM in [1]. Besides, the Activity is listed as 60% in [3]; 47% in data set [4]; 22% in data set [5]; “Non-Toxic” in the data set with Mus musculus [6]; “Non-Toxic” in the data set with Mus musculus [7]; “Non-Toxic” in the data set on Mus musculus [8]. The Activity in the data set on Mus musculus [9] was found to be 5.383 g/dL; in the data set with Mus musculus [10] it was 5.583 g/dL; in the data set on Mus musculus [11] it was 5.283 g/dL; with Mus musculus [12], 3.666 g/dL; in the data set on Mus musculus [13] it was 3.417 g/dL; in the data set on Mus musculus [14], 3.4 g/dL. Also, the Activity with Mus musculus [15] stood at 28.2 mg/dL; with Mus musculus [16], 30.95 mg/dL; in the data set with Mus musculus [17] it was 29.25 mg/dL; in the data set with Mus musculus [18] it was 1.133 mg/dL; with Mus musculus [19] it was 0.91 mg/dL; with Mus musculus [20], 0.83 mg/dL. For the same molecule, the Activity worked out at 4.567 mg/dL in the data set with Mus musculus [21]; 5.45 mg/dL in the data set on Mus musculus [22]; 5.05 mg/dL in the data set on Mus musculus [23]; 181.333 mg/dL in the data set with Mus musculus [24]; 172.5 mg/dL in the data set on Mus musculus [25]; 196.5 mg/dL in the data set with Mus musculus [26]. In addition, in data set [27], the Tmax (as a rule, the time from dosing to the highest level) was determined as 2 h.
For `COc1ccc(/C=C/c2cc(OC(=O)C(C)(CO)CO)cc(OC(=O)C(C)(CO)CO)c2)cc1`, the results for the IC50 in data set [2] and in data set [1] were 73.9 µM and 70.8 µM, respectively.
In the case of `CC(CO)(CO)C(=O)Oc1cc(O)cc(/C=C/c2ccc(O)cc2)c1`, in [2], the half-maximal inhibitory concentration (IC50) is 54.9 µM.
`CC(=O)Oc1cc(/C=C/c2ccc(OC(=O)C(C)(CO)CO)cc2)cc(OC(=O)C(C)(CO)CO)c1`: the half-maximal inhibitory concentration (IC50) in data set [2] was determined as 122 µM; in data set [1], 119 µM.
On the same counts, the results for `COc1ccc(/C=C/c2cc(OC)cc(OC(=O)C(C)(CO)CO)c2)cc1` are 64.2 µM and 67.3 µM.

The values above are taken from ChEMBL document CHEMBL4229408 (Bioorg Med Chem, 2018).
